A selection: hits, their analogues and other compounds. The true share with any hit is near 5.9%.
Pf Dd2 inh: inhibitors of Plasmodium falciparum Dd2 growth; P. falciparum Dd2 growth, SYBR Green, 72 h; stronger effect = lower value; hit rate 2.3% among 94,000; activity change, % at 10 µM; in the data active = activity change below about -80%; inconclusive = no clear call, values can overlap the other calls
GASC1 inh: blocks human GASC-1 (KDM4C) demethylase activity; AID 720574; hit rate 0.15% among 96,000; Q9H3R0; inhibition, % at 12.5 µM; GST-KDM4C 2-372, H3K9me3 peptide, LANCE TR-FRET;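 active = mean replicate inhibition above about 25%, with at least 55% of replicates also reaching it, limit read from the data, passing the limit was not always enough; inconclusive = only one of those two conditions met; inactive = neither condition met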
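Material: GST-tagged GASC-1 (JMJD2C) catalytic fragment, aa 2-372 / Quantity: enzyme final amount 10 nM / Medium: HEPES buffer, pH 7.5, plus ascorbate / Doses: one test concentration per compound / Incubation: 30 min reaction, 60 min detection, RT / Measured by: LANCE TR-FRET / Read-out: inhibition from TR-FRET ratio decrease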
T cruzi growth-1: blocks T. cruzi growth in NIH3T3 culture | T. cruzi beta-gal in NIH3T3, GalScreen luminescence, 90 h | inhibition, % at 8.34 µM | hit rate 5.9% among 77,000 | AID 624255;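 active = mean inhibition above about 93%, with at least 55% of replicates each passing it, limit read from the data, passing the limit was not always enough; inconclusive = only one of those two conditions holds; inactive = neither condition holds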
IDH1 mut inh: IDH1 R132H (human) inhibition; IDH1 R132H reductase, diaphorase/resazurin fluorescence, 60 min; inhibition, % at 10 µM; hit rate 0.18% among 70,000; in the data active = inhibition above about 34%; inconclusive = no clear call, values can overlap the other calls; inactive = below about 11%;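 also: 0% = DMSO and 100% = no enzyme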
Target sequence (O75874 whole entry R132H): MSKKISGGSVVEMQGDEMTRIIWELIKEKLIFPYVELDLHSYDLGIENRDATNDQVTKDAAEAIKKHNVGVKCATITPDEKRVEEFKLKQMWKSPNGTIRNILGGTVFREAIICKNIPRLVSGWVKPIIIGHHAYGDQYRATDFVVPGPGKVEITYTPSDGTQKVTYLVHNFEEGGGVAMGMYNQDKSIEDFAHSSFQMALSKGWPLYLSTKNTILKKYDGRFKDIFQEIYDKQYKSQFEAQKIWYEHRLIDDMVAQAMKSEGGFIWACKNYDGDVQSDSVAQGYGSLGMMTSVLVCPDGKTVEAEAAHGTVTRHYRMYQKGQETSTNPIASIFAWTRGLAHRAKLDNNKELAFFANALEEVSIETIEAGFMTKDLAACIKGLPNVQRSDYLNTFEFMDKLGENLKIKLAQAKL
T cruzi growth-2: Trypanosoma cruzi proliferation inhibition; shares compounds with T cruzi growth-1; T. cruzi beta-gal in NIH3T3, GalScreen luminescence, 90 h; inhibition, % at 8.35 µM; hit rate 72% among 5,600;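 active = mean replicate inhibition above about 95% and at least 55% of replicates individually reaching it, limit read from the data; inconclusive = only one of the two criteria is met; inactive = neither criterion is met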
T cruzi growth-3: inhibitors of T. cruzi proliferation. shares compounds with T cruzi growth-1. T. cruzi beta-gal in NIH3T3, GalScreen luminescence, 90 h. inhibition, % at 2.09 µM. hit rate 21% among 5,600;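 active = mean inhibition above about 95%, with at least 55% of replicates also reaching it, limit read from the data; inconclusive = meets just one of the two conditions; inactive = meets neither condition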;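 also: plate controls were neutral control median for no effect and positive control median for full effect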
NIH3T3 tox: NIH/3T3 (mouse) viability loss. cytotoxicity (signal decrease), % at 8.35 µM. NIH/3T3 viability, CellTiter-Glo ATP luminescence, 90 h. hit rate 14% among 5,600. AID 651742. shares compounds with T cruzi growth-1;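 active = mean signal decrease across replicates above about 35% based on untreated-well scatter, with enough replicates individually passing, limit read from the data; inconclusive = no rule stated though some were filed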;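 also: 0% = median of neutral control wells and 100% = median of positive control wells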
3T3 cytotox 2: kills mouse NIH/3T3 fibroblasts | NIH/3T3 viability, CellTiter-Glo ATP luminescence, 90 h | hit rate 56% among 5,600 | inhibition, % at 24.9 µM | shares compounds with T cruzi growth-1 | AID 651744;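 active = mean loss of cell viability signal at or above a set limit, and enough replicates individually reaching it; inconclusive = meets only the mean limit or only the replicate share; inactive = meets neither condition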;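 also: 0% = median of neutral control wells and 100% = median of positive control wells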
Numbers without * were called inactive; ? = inconclusive; . = no result given.

SMILES	Pf Dd2 inh	GASC1 inh	T cruzi growth-1	IDH1 mut inh	T cruzi growth-2	T cruzi growth-3	NIH3T3 tox	3T3 cytotox 2
C[C@H](CO)N1C[C@H](C)[C@H](CN(C)C(=O)Nc2ccc(C(F)(F)F)cc2)OCCCC[C@H](C)Oc2ccc(N(C)C)cc2C1=O	-65	-2	101*	.	106*	78	-4	39*
C[C@@H]1CN([C@H](C)CO)C(=O)c2cc(NS(=O)(=O)c3ccc(Cl)cc3)ccc2O[C@@H](C)CCCCO[C@@H]1CN(C)S(=O)(=O)c1ccccc1	-64	-3	118*	1	104*	93	-27	22
COc1ccc(-n2nnnc2SCC(=O)Nc2cc(C)c(Cl)cc2OC)cc1	.	.	.	0	.	.	.	.
C[C@@H]1CCCCO[C@@H](CN(C)Cc2ccc(C(F)(F)F)cc2)[C@H](C)CN([C@@H](C)CO)C(=O)c2cc(NC(=O)Nc3ccc(C(F)(F)F)cc3)ccc2O1	-65	0	?	.	102*	117*	25	-1
COc1ccccc1C#Cc1ccc2c(c1)O[C@@H](CN(C)Cc1ccncc1)[C@H](C)CN([C@@H](C)CO)S2(=O)=O	?	-2	121*	0	100*	94	73*	81*
C[C@H]1CN([C@@H](C)CO)S(=O)(=O)c2ccc(C#Cc3ccccn3)cc2O[C@H]1CN(C)Cc1cccc(F)c1	-74	2	125*	-4	108*	83	-10	-13
Cc1ccccc1S(=O)(=O)N1CC[C@H]2[C@H](CO)Nc3ccc(-c4ccc(C#N)cc4)cc3[C@H]21	7	2	115*	.	107*	77	52*	69*
COc1ccc2c3c([nH]c2c1)[C@H](CO)N(C(=O)Nc1ccc(F)cc1)CC31CN(Cc2cc(F)ccc2F)C1	-75	-2	.	.	.	.	.	.
Cc1ccc(S(=O)(=O)Nc2ccc3c(c2)C(=O)N([C@@H](C)CO)C[C@@H](C)[C@@H](CN(C)Cc2ccccc2)OCCCC[C@@H](C)O3)cc1	-74	-1	?	.	94	80	25	105*
C[C@@H]1CCCCO[C@@H](CN(C)S(=O)(=O)c2ccc(F)cc2)[C@@H](C)CN([C@@H](C)CO)C(=O)c2cc(NC(=O)Nc3ccc(C(F)(F)F)cc3)ccc2O1	-79	-1	93	.	.	.	.	.
Cc1nn(Cc2ccc(F)cc2)c(C)c1NC(=O)c1cc(-c2cccnc2)nc2c(Cl)cccc12	.	.	.	0	.	.	.	.
COc1ccccc1C#Cc1ccc2c(c1)[C@H]1[C@H](CCN1C(=O)c1cccc(F)c1)[C@H](CO)N2	-74	-1	?	.	101*	87	33	104*
CO[C@H](CN(C)S(=O)(=O)c1cccc(Cl)c1)[C@H](C)CN([C@H](C)CO)S(=O)(=O)c1ccc(Cl)cc1	-3	-2	?	0	99*	20	47*	68*
CCCC#Cc1ccc2c(c1)O[C@H](CN(C)C(=O)C1CCC1)[C@H](C)CN([C@@H](C)CO)S2(=O)=O	-10	0	98*	2	107*	80	27	45*
COc1ccc(NC(=O)N(C)C[C@@H]2OCCCC[C@@H](C)Oc3ccc(NC(=O)Nc4ccc(C(F)(F)F)cc4)cc3C(=O)N([C@H](C)CO)C[C@@H]2C)cc1	41	0	65	0	.	.	.	.
COc1ccc(S(=O)(=O)N(C)C[C@H]2Oc3cc(C4=CCCC4)ccc3S(=O)(=O)N([C@@H](C)CO)C[C@H]2C)cc1	-28	7	122*	0	101*	105*	45*	54*
C[C@@H]1CN([C@H](C)CO)C(=O)c2cccc(NC(=O)NC3CCCCC3)c2O[C@H]1CN(C)Cc1ccc(Oc2ccccc2)cc1	-11	0	?	.	98*	108*	-14	104*
Cc1cc(C(=O)Nc2cccc3c2O[C@H](CN(C)C)[C@@H](C)CN([C@H](C)CO)C3=O)n(C)n1	15	0	13	.	.	.	.	.
COc1ccc(NC(=O)Cn2cnc3sc(-c4ccccc4)cc3c2=O)c([N+](=O)[O-])c1	.	.	.	0	.	.	.	.
CCS(=O)(=O)N1CC2(C1)CN(S(=O)(=O)c1ccccc1)[C@@H](CO)c1c2c2ccc(OC)cc2n1C	-57	-1	.	.	.	.	.	.
COc1ccc(S(=O)(=O)N(C)C[C@H]2Oc3ccc(NC(=O)Cn4cnnn4)cc3C(=O)N([C@@H](C)CO)C[C@@H]2C)cc1	-25	0	100*	-1	-13	-14	-6	14
N#C[C@@H]1N[C@H](CO)[C@H]1c1ccc(C2=CCCC2)cc1	23	0	101*	.	89	-1	-26	-1
CC(C)C#Cc1ccc2c(c1)O[C@@H](CN(C)C(=O)c1ccccc1)[C@@H](C)CN([C@H](C)CO)S2(=O)=O	-52	0	69	0	.	.	.	.
Cc1ccnc(NS(=O)(=O)c2ccc(NC(=O)c3cccs3)cc2)n1	.	.	.	0	.	.	.	.
C[C@H](CO)N1C[C@H](C)[C@H](CN(C)S(=O)(=O)c2ccc(F)cc2)OCCCC[C@H](C)Oc2ccc(NC(=O)Nc3ccc4c(c3)OCO4)cc2C1=O	-39	13	106*	0	109*	73	-3	19
SMILES	Pf Dd2 inh	GASC1 inh	T cruzi growth-1	IDH1 mut inh	T cruzi growth-2	T cruzi growth-3	NIH3T3 tox	3T3 cytotox 2
C[C@H]1CN([C@@H](C)CO)S(=O)(=O)c2ccc(C#Cc3ccc(F)cc3)cc2O[C@H]1CN(C)C(=O)NC1CCCCC1	-37	1	71	.	.	.	.	.
CN1c2ccc(-c3ccc(F)cc3)cc2[C@H]2[C@H](CCN2C(=O)Cc2cccnc2)[C@@H]1CO	-13	1	107*	.	110*	104*	-26	5
C/C=C/c1ccc2c(c1)O[C@H](CN(C)C(=O)Nc1ccc(F)cc1)[C@H](C)CN([C@H](C)CO)S2(=O)=O	-12	-2	65	0	.	.	.	.
O=C(CCCCCC(=O)Nc1ccccc1O)N/N=C/c1cc(Br)cs1	.	.	.	1	.	.	.	.
O=C(CSc1nnc(-c2ccccc2F)n1-c1ccccc1)Nc1ccc2cn[nH]c2c1	.	.	.	0	.	.	.	.
C[C@H](CO)N1C[C@H](C)[C@H](CN(C)Cc2ccncc2)OCCCC[C@H](C)Oc2ccc(NC(=O)NC3CCCCC3)cc2C1=O	20	1	97*	.	106*	31	1	13
COc1cccc(S(=O)(=O)N[C@H]2CC[C@H](CCn3cc(-c4ccccc4OC)nn3)O[C@@H]2CO)c1	-5	0	?	0	24	-6	10	32
